# A selection: hits, their analogues and other compounds. The true share with any hit is near 5.1%.
# STAT1 act-1 = STAT1 signaling activation; activation (% of control), % at 5.5 µM; NIH 3T3 STAT1-luciferase reporter, IFN-gamma, luminescence; 100% = IFN-gamma alone, no compound; actives 2.6% (n = 200,000);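 active = activation above the screen-wide mean activation plus 3 SD, cut at about 130% in these data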;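 also: raw ratio to IFN-gamma control signal so 100% means no change and 0% no light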
# NF-kB expr up = compounds increasing NF-kB expression in human neuronal cells; actives 1.6% (n = 190,000); fold change at 12.5 µM; AID 1239; NF-kB reporter expression; hits give high values; in the data active = fold change above about 3.3
# APP 5'UTR act = activates APP 5'UTR luciferase reporter | SH-SY5Y APP 5'UTR luciferase reporter, luminescence; zero percent = DMSO vehicle wells | activation, % at 2 µM | actives 1% (n = 190,000) | AID 1276;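 active = activation above a set limit, based on mean plus 3 SD of controls, cut at about 140% in these data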
# STAT1 inh = inhibitors of IFN-gamma induced STAT1 signaling; AID 920; NIH 3T3 STAT1-luciferase reporter, luminescence; actives 0.35% (n = 200,000); inhibition, % at 5.5 µM;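 active = inhibition above a set limit, the mean inhibition across all tested compounds plus 3 SD, cut at about 34% in these data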;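 also: 0% = IFN-gamma with DMSO and 100% = IFN-gamma with 300 µM nifuroxazide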
# STAT3 act-1 = STAT3 signaling activation; U3A cells, IL-6 STAT3-luciferase reporter, luminescence; 100% = signal with IL-6 EC80 alone; activation (% of control), % at 5.6 µM; actives 0.91% (n = 190,000); AID 871;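 active = activation above the screen-wide mean of compound activation plus 3 SD, cut at about 130% in these data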;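 also: 0% = background luminescence of wells with medium and substrate only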
#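 Material: human U3A cells carrying STAT3-luciferase construct. Measured by: reporter luminescence signal. Timing: compound 1 h, then IL-6 6 h at 37 °C.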
# STAT3 blocker = inhibitors of IL-6 induced STAT3 signaling | U3A cells, IL-6 STAT3-luciferase reporter, luminescence; host cell line lacks STAT1 | inhibition, % at 5.5 µM | actives 0.89% (n = 190,000);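 active = inhibition above the mean inhibition across all screened compounds plus 3 SD, cut at about 44% in these data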;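 also: 0% = DMSO only wells and 100% = 100 µM nifuroxazide control wells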
# STAT3 act-2 = confirmation of STAT3 signaling activators | shares compounds with STAT3 act-1 | U3A STAT3-luciferase reporter, IL-6 potentiation, luminescence; U3A cells lack STAT1; 100 means same as IL-6 alone | potentiation (% of control), % at 5.7 µM | actives 64% (n = 1,200) | AID 1267;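 active = percent activation of the STAT3 luciferase reporter above a set limit taken from the earlier primary screen, cut at about 130% in these data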;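 also: 0% = background signal of medium plus substrate and 100% = median of IL-6 with DMSO wells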
# NFkB act 2 = counter-screen for STAT3 activators: NF-kappaB activation; shares compounds with STAT3 act-1; actives 11% (n = 1,200); human cells, NF-kappaB reporter activation; activation (% of control), % at 5.7 µM; AID 1309; in the data active = activation above about 120%;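 also: reporter induced by TNF-alpha stimulation; 100% = median of stimulated DMSO wells and 0% = no signal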
# STAT1 act-2 = counter-screen for STAT3 activators: STAT1 activation; shares compounds with STAT3 act-1; NIH 3T3 STAT1-luciferase reporter, IFN-gamma, luminescence; activation (% of control), % at 5.7 µM; actives 13% (n = 1,200);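 active = activation above the solvent-only control well mean plus 3 SD, set per screening run, cut at about 120% in these data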;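 also: 100% = IFN-gamma with DMSO median signal so 100% means no change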
# The depositor's hits bear a star; nt = not tested or not shown.
SMILES,STAT1 act-1,NF-kB expr up,APP 5'UTR act,STAT1 inh,STAT3 act-1,STAT3 blocker,STAT3 act-2,NFkB act 2,STAT1 act-2
CC(C)c1ccc(C2C3=C(COC3=O)Nc3cc4c(cc32)OCO4)cc1 (stereo not drawn),116.3,1.14,-95.0,-18.9,151.4*,-41.2,107.9,137.8*,116.5
Cc1c(Cl)cccc1NC(CC(=O)c1ccccc1)C(=O)OCC(=O)c1cccs1 (stereo not drawn),98.5,1.02,9.2,1.7,121.4,-23.2,nt,nt,nt
O=C(Cc1coc2ccc3ccccc3c12)Nc1nnc(C2CC2)s1,85.4,0.91,12.1,16.2,152.6*,-48.1,147.5*,80.8,93.7
Cc1ccc(C2SCC(C(=O)O)N2C(=O)c2ccc(F)cc2)cc1 (stereo not drawn),107.6,1.15,-7.1,-7.9,100.2,-1.8,nt,nt,nt
N#C/C(=C\Nc1ccccc1O)c1nc2ccccc2o1,97.6,0.98,26.5,2.7,165.3*,-82.6,183.5*,108.5,105.8
Oc1ccccc1/C=N/n1c2ccccc2c2ccccc21,91.6,0.99,1.2,9.4,147.0*,-52.6,137.3*,99.4,96.5
CC1=NN(c2ccc(Cl)cc2)C(=O)C1C(c1cccc(O)c1)c1c(C)[nH]n(-c2ccc(Cl)cc2)c1=O (stereo not drawn),100.1,1,nt,-0.1,145.6*,-53.0,160.2*,102.9,103.5
COC(=O)c1ccc(N2CCN(CC(=O)c3ccc(-c4ccccc4)cc3)CC2)c([N+](=O)[O-])c1,108.1,1.34,5.9,-9.0,144.1*,-43.2,137.8*,108.1,123.7*
CN(C)c1ccc(P(=O)(Nc2cccc(C(F)(F)F)c2)N2CCOCC2)c(NC(=O)c2cccs2)c1 (stereo not drawn),103.4,1.08,-13.0,-3.4,140.1*,-51.4,130.9,96.0,98.6
CCNC(=S)NNC(=O)c1cc(-c2cccc(C)c2)nc2ccccc12,88.3,1.59,22.4,12.8,79.2,27.3,nt,nt,nt
Cc1nn(-c2ccccn2)c(C)c1Oc1ccccc1O,95.7,1,-0.9,4.7,97.2,7.3,nt,nt,nt
CCCCOP(=O)(OCCCC)C1(NS(=O)(=O)c2ccccc2)C=CC(=O)c2ccccc21 (stereo not drawn),100.0,0.74,-0.6,-0.1,144.5*,-55.1,114.3,101.6,99.5
CCOC(=O)N1CCN(c2ccccc2O)CC1,96.4,1.24,20.6,4.0,96.2,7.9,nt,nt,nt
Cc1cc(C)n(/N=C/c2cccc(O)c2)c(=O)c1C(N)=O,106.3,1.24,-0.3,-6.9,92.0,13.1,nt,nt,nt
N#Cc1ccccc1NC(=O)c1ccc2c(Cl)c3c(nc2c1)CCCC3,119.7,3.15,92.2,-21.7,105.0,-6.4,nt,nt,nt
O=C1C(Cc2c[nH]c3ccccc23)NC(=S)N1Cc1ccccc1 (stereo not drawn),101.6,0.91,-11.7,-3.2,111.7,-12.7,nt,nt,nt
N/C(=N\OC(=O)/C=C/c1ccccc1)c1ccncc1,123.7,1.48,72.5,-28.4,97.2,9.4,nt,nt,nt
Cc1ccc(C)c(C(=O)CC2(O)C(=O)N(C)c3ccccc32)c1 (stereo not drawn),97.8,0.85,2.2,-1.2,96.8,5.0,nt,nt,nt
O=C(Cc1c[nH]c2ccccc12)Nc1nnc(C2CC2)s1,87.1,0.95,-9.2,13.4,136.6*,-34.6,168.3*,102.5,83.7
O=c1cc(-c2ccccc2)nc2n1Cc1ccccc1-2,107.0,0.74,-4.5,-14.7,154.6*,-66.0,133.4*,114.1,118.5
NNC(=O)c1cccc(COc2cccc(Br)c2)c1,111.0,1.8,43.1,-12.3,97.0,5.2,nt,nt,nt
O=C(O)/C=C/C(=O)NC1CCS(=O)(=O)C1 (stereo not drawn),103.9,1,6.2,-4.4,94.6,8.5,nt,nt,nt
Fc1ccc(-c2nnc(CN3CCN(c4ncc(C(F)(F)F)cc4Cl)CC3)o2)cc1,99.3,1.14,-3.0,0.8,99.3,0.4,nt,nt,nt
CCOC(=O)Cc1cc(=O)[nH]c(/N=C(\N)Nc2ccc(C)cc2C)n1,89.7,1.03,9.8,11.2,136.0*,-37.1,114.4,98.0,89.0
Clc1ccc(Cn2cc(/C=N/n3cnnc3)c3ccccc32)cc1,93.4,0.93,1.8,8.4,110.0,-7.6,nt,nt,nt
SMILES,STAT1 act-1,NF-kB expr up,APP 5'UTR act,STAT1 inh,STAT3 act-1,STAT3 blocker,STAT3 act-2,NFkB act 2,STAT1 act-2
CCN1CCN(c2ncnc3c2cnn3-c2ccccc2)CC1,117.0,1.82,33.9,-18.8,95.5,14.0,nt,nt,nt
COCC(C)n1c(C)cc(C(=O)CSc2nnc(Nc3ccccc3F)s2)c1C (stereo not drawn),99.4,0.88,-6.0,0.7,95.6,9.0,nt,nt,nt
O=C1C2=C(Nc3ccccc3SC2c2ccco2)c2ccccc21 (stereo not drawn),105.3,1.02,21.5,-5.8,137.1*,-35.7,124.8,102.3,104.7
COc1ccc(C2C(C#N)=C3NC(=O)c4c(sc5c4CCCCC5)N3C3=C2C(=O)CC(C)(C)C3)cc1 (stereo not drawn),104.5,1.03,10.2,-5.0,99.2,7.9,nt,nt,nt
CCOc1ccccc1-c1n[nH]c(=S)o1,103.6,0.93,-7.6,-3.7,173.4*,-85.9,156.0*,104.0,96.2
C/C(=N\Nc1ncc(Cl)cc1Cl)c1ccc(N2CCOCC2)cc1,111.2,1.5,62.8,-14.2,95.1,9.4,nt,nt,nt
Cc1ccccc1N1CCN(Cc2c[nH]c3ccccc23)CC1,94.7,1.49,-14.8,5.7,143.5*,-40.7,137.1*,99.2,95.9
O=C1ON=C(c2ccccc2)/C1=C/c1ccc(OS(=O)(=O)c2ccccc2)cc1,110.8,1.14,14.7,-12.1,110.8,-12.1,nt,nt,nt
COc1cccc(CC2(CO)CCCN(Cc3cc4ccccc4[nH]3)C2)c1 (stereo not drawn),88.8,0.95,6.0,10.9,147.8*,-49.6,145.2*,100.0,88.9
COc1ccc(NC(=S)NCc2ccc3c(c2)OCO3)cc1,96.8,1,-12.6,1.4,96.6,10.1,nt,nt,nt
Cc1ccc(OCC(=O)c2c[nH]c3ccccc23)c([N+](=O)[O-])n1,116.4,1.11,12.7,-19.3,157.9*,-58.6,164.6*,102.9,106.8
Cc1cccc(NC(=S)NC(=O)c2cccs2)n1,119.9,2.04,81.6,-22.1,140.6*,-36.2,137.9*,117.2,119.2
CN(C)/C=N/c1ncc(C(=O)c2ccc(-c3ccccc3)cc2)s1,97.3,1.14,5.5,1.1,88.4,22.4,nt,nt,nt
CCOC(=O)c1[nH]c2ccccc2c1NC(=O)c1ccc(S(=O)(=O)N(C)C)cc1,98.7,1.4,0.1,1.4,112.4,-14.6,nt,nt,nt
CCCC(C)NC(=O)c1ccc(-c2ccccc2)cc1 (stereo not drawn),128.0,1.83,47.5,-31.8,102.2,9.1,nt,nt,nt

# Screening data (PubChem)
